This excerpt belongs to a sample that is enriched for hits.
L major viab = inhibitors of Leishmania major promastigote growth | Leishmania major promastigotes, resazurin fluorescence viability | inhibition, % at 10 µM | actives 9% (n = 200,000) | AID 1063; in the data active = inhibition above about 50%;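 also: promastigotes grown with compound for 44 hours at 28 °C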
T cruzi inh = T. cruzi replication inhibition | T. cruzi beta-gal in NIH3T3, luminescence, 90 h | inhibition, % (no concentration beside the values) | actives 1.4% (n = 300,000) | AID 1885;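 active = mean inhibition across valid replicates above about 55%, limit read from the data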;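 also: signal also drops with host cell toxicity which is not excluded here; 0% = plate median of DMSO wells and 100% = zero luminescence signal; higher percent means less beta-gal luminescence so fewer parasites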
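System: Mouse NIH/3T3 fibroblasts infected with β-gal-expressing T. cruzi Tulahuen C4 | Quantity: NIH/3T3 cells, 5,000 per well | Reagent: 5000 reporter trypomastigotes per well | Dosing: Compound pinned at 50 nL/well, DMSO | Schedule: 3 h host attachment, then at least 90 h co-culture | Detection: GalScreen luminescence, 60 min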
Dynein transport = dynein cargo transport inhibition. actives 0.47% (n = 220,000). z-score, hits read low. 3617.4 mouse cells, GR-EGFP nuclear translocation imaging; test concentration mostly 20 µM; stimulated with dexamethasone, 1 µM; hits give low values;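 active = plate z-score of nuclear minus cytoplasmic receptor signal below a set negative limit, without overly bright fluorescence or cell loss, cut at about -3.5 in these data, passing the limit was not always enough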;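 also: z-score of nuclear minus cytoplasmic ring GR-EGFP intensity difference per well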
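Also added: dexamethasone, 1.0 µM final. Medium: tet-free, stripped-serum medium. Detection: fixed, Hoechst-stained cells imaged at 10x for EGFP. Read-out: nuclear-to-cytoplasmic GR-EGFP distribution per well. Times: induction 48 h, compound 1 h, agonist 30 min.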
CHOP UPR activ = activators of apoptotic arm of unfolded protein response (CHOP). CHO-CHOP luciferase reporter, UPR activation, luminescence; percent of tunicamycin response over DMSO baseline. activation, % at 10 µM. actives 0.34% (n = 330,000). AID 449763;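 active = at 10 µM dose, activation of 40% or more, normalized to positive control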;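 also: 100% = tunicamycin at 10 µg/mL and 0% = DMSO alone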
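Assay system: CHO cells with stable CHOP pathway luciferase reporter; Buffer or medium: F12 plus 10% serum; Times: 16-18 h cell attachment, then 6 h compound exposure, 37 °C; Signal: luciferase luminescence; Read-out basis: percent activation relative to tunicamycin control; Control set: tunicamycin high control, DMSO low control.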
XBP1 UPR activ = activators of adaptive arm of unfolded protein response (XBP1); CHO-XBP1 luciferase reporter, IRE1-XBP1 UPR activation, luminescence; percent of tunicamycin response, DMSO as zero; activation, % at 20 µM; actives 0.33% (n = 330,000); AID 463104;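 active = versus positive control, 20 µM dose yields 30% or more activation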;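 also: 100% = tunicamycin at 10 µg/mL and 0% = DMSO only wells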
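Test system: CHO-XBP1 luciferase reporter cells | Buffer or medium: Serum-containing F12 medium, 10% FBS | Schedule: 6 h compound exposure at 37 °C, 5% CO2 | Detection: Steady-Glo luciferase glow luminescence, 10 min after reagent addition | Read-out basis: Activation, % of tunicamycin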
CHOP inhibitor = blocks CHOP induction under ER stress. CHO-K1 CHOP-promoter luciferase, tunicamycin-induced, 15-18 h. inhibition, % at 10 µM. actives 3.8% (n = 220,000);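 active = compounds that reduced the stress-induced luciferase reporter signal by more than about 70% of percent inhibition, limit read from the data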;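 also: 0% = tunicamycin plus vehicle and 100% = wells without tunicamycin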
* = called active by the depositor; x = no result given.

SMILES | L major viab | T cruzi inh | Dynein transport | CHOP UPR activ | XBP1 UPR activ | CHOP inhibitor
O=C1/C(=C/c2cccc([N+](=O)[O-])c2)CSc2ccc(Cl)cc21 | x | 13 | -0.69 | 1 | 7 | 16
COc1ccccc1N1CCN(C2=Nc3cccc4cccc2c34)CC1 | 77* | 52 | -1.4 | 5 | 0 | 3
CS(=O)(=O)N1CCN(c2ccccc2NC(=O)c2ccc(-c3ccc(Cl)cc3Cl)o2)CC1 | 91* | 51 | -0.63 | -1 | 0 | -20
Cc1cc(-c2n[nH]c(=S)n2/N=C/C(Cl)=C/c2ccccc2)n[nH]1 | 70* | -19 | -0.37 | 2 | 0 | -81
CCOc1ccccc1-c1cc(C(=O)N/N=C/c2ccc(O)c(OC)c2)c2ccccc2n1 | 58* | -3 | -0.049 | -1 | 3 | 15
COc1ccc(C(=O)COc2ccc(F)cc2)c(O)c1 | x | -6 | -0.99 | 2 | 2 | 4
CCCOc1ccc(/C=N/NC(=O)CN2CCCCC2)cc1OCC | x | 1 | x | 0 | -3 | x
Cc1ccc(C(=O)N[C@@H](C)CN2C3=NC[C@H](C(C)C)N3C[C@H]2Cc2ccc(O)cc2)cc1Br | 8 | 16 | -0.82 | 4 | 2 | -16
c1ccc(CCN(Cc2ccccc2)C2CCN(C3CCCC3)CC2)cc1 | 92* | 33 | -0.93 | 0 | -1 | -7
O=C(CSc1nnc(CNC(=O)c2c(F)cccc2F)o1)NCC1CCCO1 (stereo unspecified) | x | 0 | x | 2 | -7 | x
O=C(Cc1cccc2ccccc12)Nc1ccc(-c2cc3ccccc3oc2=O)cc1 | 7 | 35 | -0.45 | -6 | -10 | 81*
CCN(CC1CCCO1)C(=O)CCc1nnc(CCc2ccc(OC)cc2)o1 (stereo unspecified) | x | 7 | x | 3 | -1 | x
O=C(NC1CCCC1)c1cc2nc(-c3ccccc3)cc(-c3ccccc3)n2n1 | x | 12 | -0.33 | 1 | 1 | 0
O=C(CS(=O)(=O)Cc1ccccc1)N1CCN(Cc2ccc3c(c2)OCO3)CC1 | 69* | -9 | 3.6 | 0 | 0 | 31
CCOC(=O)c1ccc(NC(=S)N(Cc2cccnc2)Cc2ccco2)cc1 | 100* | 55* | 0.081 | 0 | -3 | 16
CCCCOC(=O)CCN1C(=O)/C(=C2\SC(=S)N(CCC(=O)OCCCC)C2=O)SC1=S | 66* | 4 | -0.78 | 8 | -1 | 8
CN1CCN(c2ccc(NC(=O)COc3ccccc3Cl)cc2)CC1 | 100* | 21 | -1.2 | 6 | 4 | 13
Cc1ccc(NC(=O)Nc2nnc(-c3ccccc3)o2)cc1 | -2 | -13 | 0.58 | 7 | 0 | -11
O=C(N/N=C/c1ccc(Br)o1)/C(=C/c1ccc([N+](=O)[O-])cc1)NC(=O)c1ccccc1 | 57* | 39 | -0.27 | 0 | 1 | -13
CCN(CC(=O)Nc1cc(Cl)ccc1C)C(=O)c1nc2nc(C)cc(C)n2n1 | x | x | x | -1 | -3 | x
CCC1COCCS(=O)(=O)N1Cc1cccc(C(F)(F)F)c1 (stereo unspecified) | x | -8 | x | -1 | -1 | x
Cc1cccc(Nc2nc(NCc3ccco3)c3ccccc3n2)c1 | 100* | 52 | 2 | x | x | 69
O=C(Cn1nnc(-c2ccccc2NC(=O)c2ccco2)n1)Nc1ccccc1 | -3 | 3 | 0.48 | 1 | 2 | 85*
Cc1cccc(-c2noc(CN(C(=O)CCc3ccccc3)C(C)C)n2)c1 | 0 | 35 | -0.18 | 2 | 0 | 70*
CC(C)CCn1c(=O)c2ccccc2c2ccccc2c1=O | -7 | x | 0.22 | -1 | -2 | 78*
SMILES | L major viab | T cruzi inh | Dynein transport | CHOP UPR activ | XBP1 UPR activ | CHOP inhibitor
CCCCN(CC)CCCNC(=O)c1cc2cc3ccc(OC)cc3nc2o1 | 96* | 54 | -0.24 | 0 | -1 | x
COc1ccc(-c2nnc(SC(C(=O)c3c[nH]c4ccccc34)c3ccccc3)n2N)cc1OC (stereo unspecified) | 57* | 18 | -0.34 | 3 | -2 | 32
Cc1cc2cc(CN(Cc3nnnn3C3CCCCC3)CC3CCCO3)c(=O)[nH]c2cc1C (stereo unspecified) | 82* | 17 | -0.77 | -1 | 1 | 50
Nc1nc(-c2cccnc2)nn1C(=O)Cc1ccccc1 | -5 | -11 | -0.43 | 0 | -1 | 78*
CC(C(=O)NC1CCCc2ccccc21)N1CCN(c2ccc(F)cc2)CC1 (stereo unspecified) | 70* | 43 | -0.091 | x | x | 18
O=C(COC(=O)c1ccccc1O)NC12CC3CC(CC(C3)C1)C2 | x | x | x | 4 | 3 | x
CSc1nc2ccccc2cc1/C=C(\C#N)c1ccccc1 | 0 | -24 | -3 | -1 | -1 | 39
Cc1ccc(NC2CCCN(C(=O)CCc3ccncc3)C2)cc1C (stereo unspecified) | x | 63* | x | 1 | -4 | x
CSC1=NC(C)(C)C=C(/C=C/c2c(Cl)cccc2Cl)N1 | 58* | 23 | -0.89 | -1 | -4 | -3
COc1ccc(CN(C)C(=O)C2CCN(S(=O)(=O)c3cccs3)CC2)cc1F | x | x | x | -2 | -1 | x
CC(=O)c1ccc(OC(=O)c2nc(-c3ccccc3)oc2C)cc1 | x | -8 | x | 0 | -1 | x
COc1ccc(-c2nc3ccc(C)cn3c2NCc2ccccc2)cc1SC1CCCCC1 | x | 63* | x | -7 | -7 | x
Cc1nn(C(C)C(=O)NC(C)CCc2ccccc2)c(=O)c2cc3occc3n12 (stereo unspecified) | x | -3 | x | -1 | -4 | x
O=C(CSc1nc2nn(-c3ccccc3)c(=O)c-2c2n1CCCCC2)c1ccc(O)c(O)c1 | x | x | x | 1 | 3 | x
N#CCCN(Cc1cccnc1)S(=O)(=O)c1ccc(S(=O)(=O)N2CCCCCC2)cc1 | -5 | -8 | -0.41 | -2 | -1 | 11
CCN(CC)S(=O)(=O)c1ccc(N/N=C/c2ccc(O)cc2O)nc1 | 98* | 26 | -1.8 | -2 | 3 | 83*
CCN(CC)Cc1cc2[nH]c3c4ccc(Cl)cc4ncc3c2cc1OC | x | 62* | 0.17 | 1 | -2 | -68
CN(C)c1ccc(/C=C/c2cccc[n+]2[O-])cc1 | x | -9 | -0.24 | 4 | 0 | -6
CCOC(=O)C1=CN(CC)S(=O)(=O)NC1c1cccc(OC)c1 (stereo unspecified) | x | x | x | 3 | 5 | x
O=C(N/N=C/c1cccc([N+](=O)[O-])c1)C1CC(=O)N(c2ccc(Cl)cc2)C1 (stereo unspecified) | 95* | 7 | 1.4 | 0 | -3 | 42
O=C(CNC(=O)c1cccc(Br)c1)N/N=C/c1cccs1 | x | -2 | x | 0 | 0 | x

Screens: PubChem, several laboratories
